Experiments:
Format in all cases: functional, cell-based
AH125 cell line = assay: In vitro growth inhibition by the compound was determined in human AH125 tumor cell lines
Procedure, shortened: (§1)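 ID50 (µM) for growth inhibition of human tumor lines: HCT-8 colon adenocarcinoma and the H23, AH125 and H520 non-small cell lung carcinomas. Reported as mean ± SEM of at least four experiments, or as the average of at least two separate experiments.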

L1210 (DDP5) = assay: In vitro growth inhibition by the compound was determined in cisplatin-resistant murine L1210DDP5 cell lines; conditions: Mus musculus
Procedure, shortened: (§2)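 Growth inhibition of murine leukemia lines (cisplatin-resistant variants and cisplatin-sensitive L1210S, P388S) followed a published procedure, read out as ID50. Values are mean ± SEM of 3 to 17 separate experiments, or averages of at least two experiments. Each experiment's value was the mean of duplicates.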

L1210 (DACH) = assay: In vitro growth inhibition by the compound was determined in cisplatin-resistant murine L1210DACH cell lines; conditions: Mus musculus; procedure, shortened: as §2
NCI-H520 = assay: In vitro growth inhibition by the compound was determined in human H520 tumor cell lines; procedure, shortened: as §1
P388/S = assay: In vitro growth inhibition by the compound was determined in cisplatin-sensitive murine P388S cell lines; conditions: Mus musculus; procedure, shortened: as §2
L1210 = assay: In vitro growth inhibition by the compound was determined in cisplatin-sensitive murine L1210S cell lines; conditions: Mus musculus; procedure, shortened: as §2
P388PtR4 = assay: In vitro growth inhibition by the compound was determined in cisplatin-resistant murine P388PtR4 cell lines; conditions: Mus musculus; procedure, shortened: as §2
HCT-8 = assay: In vitro growth inhibition by the compound was determined in human HCT-8 tumor cell lines; procedure, shortened: as §1
L1210 (PtR4) = assay: In vitro growth inhibition by the compound was determined in cisplatin-resistant murine L1210PtR4 cell lines; conditions: Mus musculus; procedure, shortened: as §2
NCI-H23 = assay: In vitro growth inhibition by the compound was determined in human H23 tumor cell lines; procedure, shortened: as §1

| Substance | ID50 (AH125 cell line) [µM] | ID50 (L1210 (DDP5)) [µM] | ID50 (L1210 (DACH)) [µM] | ID50 (NCI-H520) [µM] | ID50 (P388/S) [µM] | ID50 (L1210) [µM] | ID50 (P388PtR4) [µM] | ID50 (HCT-8) [µM] | ID50 (L1210 (PtR4)) [µM] | ID50 (NCI-H23) [µM] |
| --- | --- | --- | --- | --- | --- | --- | --- | --- | --- | --- |
| mu-(1,7-nanodiamine-N,N')bis-(cis-aminedichloroplatimum (II)) | 0.26 | 2.8 | 1.6 | 0.14 | 0.21 | 0.29 | 3.2 | 0.19 | 2.2 | 0.056 |
| mu-(1,7-Heptanediamine-N,N')bis-(cis-aminedichloroplatimum (II)) | 0.12 | 1.23 | 0.5 |  | 0.14 | 0.22 | 0.91 | 0.1 | 0.73 | 0.03 |
| CISPLATIN | 0.7 | 16.1 | 2.1 | 0.47 | 0.7 | 0.92 | 23.3 | 1.3 | 19.1 | 0.31 |
| 0-Hexyl-1,3-diamine-platinum 2,2-dichloride |  | 0.38 | 9.5 |  | 0.21 | 0.21 | 2.26 |  | 0.19 |  |
| mu-(1,5-pentanediamine-N,N')bis-(aminedioato(2-)-O,O'platimum (II)) | 3.68 | 17.2 | 9.49 | 1.83 | 2.06 | 3.83 | 16 | 4.42 | 13 | 1.48 |
| CI-973 |  | 8.6 | 3.6 | 3.9 | 0.22 | 1.4 | 3.7 | 4.2 | 5.4 | 3.9 |
